From PubChem
hERG protect: hERG (human) protection from proarrhythmic block; activation (rescue from dofetilide block), less the hit threshold, % at 10 µM; 310,000 compounds, 0.51% hits; Q12809; CHO-hERG, FluxOR thallium flux, dofetilide IC70 present;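 active means activation above the mean of controls blocked by dofetilide plus 5 SD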;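 further: thallium influx through hERG after potassium depolarization seen as dye fluorescence rise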
Kir21 block: Kir2.1 (mouse) channel inhibition; P35561; AID 1672; B-score at 10 µM; HEK293-Kir2.1, FluxOR thallium flux fluorescence; hits give low values; 310,000 compounds, 0.85% hits;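 active means fluorescence ratio B-score at or below minus 3 SD of library scores, with starting-brightness B-score within 2 SD, cut at about -4.2 in these data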;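 further: channel flux triggered by added potassium and thallium sulfate stimulus; B-score of peak minus minimum fluorescence over baseline after thallium stimulus; more negative B-score means stronger Kir2.1 block with less thallium influx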
KCNQ1 block: human KCNQ1 channel inhibition; P51787; CHO-K1 KCNQ1, FluxOR thallium flux fluorescence; hits give high values; B-score at 10 µM; 310,000 compounds, 1.3% hits;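 active means compounds whose thallium flux B-score, printed positive for inhibition, exceeds three library SD while starting fluorescence stays within three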;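 further: channel opened by potassium depolarization with thallium stimulus after 20 min compound exposure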
KCNK3 block: human KCNK3 channel inhibition, primary screen. O14649. CHO-KCNK3 thallium flux, FluxOR fluorescence; hits give low values. B-score at 10 µM. 340,000 compounds, 0.84% hits;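 active means B-score under library mean minus 4 SD, starting fluorescence ratio at most library mean plus 5 SD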;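 further: more negative B-score means stronger inhibition of thallium flux through KCNK3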
KCNQ1 pot: potentiators or activators of human KCNQ1 potassium channel; CHO-K1 KCNQ1, thallium flux FluxOR fluorescence; hits give high values; B-score at 10 µM; P51787; 310,000 compounds, 0.35% hits;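 active means fluorescence ratio B-score, a plate-corrected score, at least three library SD, with initial intensity B-score within 5 SD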
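System: Stable KCNQ1 CHO-K1 line | Incubation: 90 min dye loading and 20 min compound exposure, both at room temperature | Measure: Ratio B score | Medium: Assay buffer for compound exposure, DMSO matched across wells | Compound dosing: Single-concentration screen | Probe or stimulus: K+/Tl+ depolarizing stimulus | Measured by: Kinetic FluxOR fluorescence, 10 s baseline plus 110 s post-stimulus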
KCNK9 inh: inhibitors of human KCNK9 two-pore domain potassium channel; HEK293 KCNK9, FluxOR thallium flux fluorescence; hits give low values; B-score at 10 µM; 310,000 compounds, 1.2% hits;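 active means ratio B-score over 3 SD below the library mean, with starting fluorescence within 5 SD of its mean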;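 further: negative B-score means less thallium flux so channel inhibition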
Target sequence (Q9NPC2 whole entry, looked up, the tested form may be a part): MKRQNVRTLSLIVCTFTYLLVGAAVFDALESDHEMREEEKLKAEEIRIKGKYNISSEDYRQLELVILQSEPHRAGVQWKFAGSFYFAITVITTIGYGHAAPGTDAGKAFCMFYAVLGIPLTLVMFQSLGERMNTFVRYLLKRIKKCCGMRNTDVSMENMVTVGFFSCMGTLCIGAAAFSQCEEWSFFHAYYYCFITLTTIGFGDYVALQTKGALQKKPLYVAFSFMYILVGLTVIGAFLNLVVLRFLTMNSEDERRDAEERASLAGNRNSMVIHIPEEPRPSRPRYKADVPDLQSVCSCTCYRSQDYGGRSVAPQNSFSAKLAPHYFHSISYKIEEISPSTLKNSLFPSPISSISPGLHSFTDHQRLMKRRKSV
Active calls of the source: *; i = inactive; . = no result given. This is a sample that favours compounds with a hit; in the whole collection about 3.8% have one here.

SMILES	hERG protect	Kir21 block	KCNQ1 block	KCNK3 block	KCNQ1 pot	KCNK9 inh
O=C(COc1ccccc1)NC(=S)N1CCc2ccccc21	4.9*	-0.25	i	i	10*	i
O=[N+]([O-])c1ccc(N2CCCC2)cc1NC(c1ccccc1)c1ccccc1	-14	-1.8	i	i	i	i
CN1CC(c2ccccn2)C2(SC(=S)N(Cc3ccccc3)C2=O)C12C(=O)Nc1ccccc12 (stereo not drawn)	-11	-0.39	6*	i	i	i
Cc1cc(C)c(C)c(S(=O)(=O)NCc2ccco2)c1C	-12	-7.7*	i	.	i	i
Cc1ccc(S(=O)(=O)N(CC(=O)Nc2cccc(N(C)S(C)(=O)=O)c2)c2ccc(Cl)c(Cl)c2)cc1	-4	1.3	10*	i	i	i
CC(C)(C)n1cnc2cc(NS(=O)(=O)c3ccc(Br)cc3)ccc21	-14	-0.41	i	i	i	i
CC1CC2=C(NC(=S)NC2c2ccccc2F)/C(=C/c2ccccc2F)C1 (stereo not drawn)	-11	2.3	6*	i	i	i
COc1cc(/C=N/NC(=O)c2cc3ccccc3[nH]2)ccc1O	-4	0.26	i	i	i	i
Oc1ccc(N=Nc2ccc3c(c2)OCO3)c2ccccc12	-4	-0.01	i	.	9*	i
COC(=O)CNc1nc(Cl)nc(NC2CCCCC2)n1	-2	-0.1	i	i	i	i
Cc1nc(N2CCN(c3ccccn3)CC2)c2c(C)c(C(=O)Nc3ccc(F)cc3Cl)sc2n1	-22	-0.81	i	i	i	i
COc1cccc(CNC(=O)CSCc2cnn(-c3ccccc3)c2-n2cccc2)c1	-9	-5.8*	i	i	i	i
CCCc1c(C)nc(N2CCN(c3cccc(OC)c3)CC2)[nH]c1=O	5.9*	0.29	i	i	i	i
CCOC(=O)c1nnn(-c2nonc2-n2cccc2)c1CCl	-10	1.3	i	i	i	i
CCC(=O)OCCNc1cc(Sc2nc3ccccc3s2)c2nonc2c1[N+](=O)[O-]	-16	0.15	6*	i	i	i
O=C(Nc1ccccc1N1CCN(C(=O)c2ccccc2)CC1)c1cc2ccccc2o1	.	.	.	-9.7*	.	.
CCc1ccccc1NC(=O)c1ccccc1Sc1ccc([N+](=O)[O-])cc1Cl	-4	0.82	i	i	i	-7.2*
OC1(c2ccc(Br)cc2)CCN(Cc2cccc(Br)c2)CC1	-12	-11*	i	i	i	i
CCOC(=O)N1CCN(c2c(NCCc3ccc(OCC)c(OCC)c3)c(=O)c2=O)CC1	-7	-0.19	i	i	i	i
Cc1ccccc1C(=O)Oc1ccc2ccc(O)cc2c1	-7	0.38	i	i	i	i
Cc1csc(=O)n1CC(=O)OC(C)C(=O)Nc1ccc(F)c(F)c1F (stereo not drawn)	-7	-2.1	i	i	i	i
Clc1ccc2c(c1)C(N1CCNCC1)Cc1ccccc1S2 (stereo not drawn)	-23	-14*	6*	i	i	i
c1ccc(CSc2nnnn2-c2ccc3c(c2)OCCO3)nc1	0	0.18	i	i	i	i
Cc1ccc(CN(C)CC(=O)NC(C)c2ccccc2)cc1 (stereo not drawn)	-8	-4.3*	i	i	i	i
CCCn1c(SCC(=O)N2CCN(C(C)=O)CC2)nc2sc3c(c2c1=O)CCC3	25*	-1.8	i	i	16*	i
SMILES	hERG protect	Kir21 block	KCNQ1 block	KCNK3 block	KCNQ1 pot	KCNK9 inh
CC(CN(C)Cc1ccccc1)OC(=O)c1cccs1 (stereo not drawn)	47*	-1.5	i	i	i	i
CC(C)Cn1c(N)c(C(=O)COC(=O)c2ccc(Cl)cc2)c(=O)n(C)c1=O	-14	1.6	i	i	i	i
CC(Oc1ccc(Cl)cc1Cl)C(=O)NCCC1=CCCCC1 (stereo not drawn)	-3	-7*	i	i	i	i
O=Cc1ccccc1OS(=O)(=O)c1ccccc1	-9	0.31	i	i	i	i
COc1ccc(C(=O)Nc2cc(C(=O)c3ccccc3)c(C)oc2=O)cc1	-7	-0.27	i	i	i	i
Oc1[nH]c2c(Cl)cc(Cl)cc2c1N=NC(=S)NCC1CCCO1 (stereo not drawn)	12*	0.84	i	i	52*	i
O=c1cc(CN2CCN(CCO)CC2)c2cc3c(cc2o1)CCC3	-13	-1.3	i	i	i	i
NCC(O)(c1ccc(Cl)cc1)c1ccc(Cl)cc1	-17	-3.1	i	i	i	i
CC(=O)Nc1ccccc1NC(=O)C/C(C)=N/NC(=O)C1CCCCC1	-10	-0.7	i	i	i	i
COc1ccc(NC(=O)CN(C)C(=O)c2cc(-c3ccc(Cl)cc3)nc3ccccc23)cc1	-30	1.4	7*	i	i	i
CCOC(=O)CSc1cc(CSc2ccccc2)nc(-c2ccccc2)n1	-8	1.5	i	i	i	-6.7*
Cc1ccc(-c2csc(=S)[nH]2)cc1	97*	-0.6	i	i	94*	i
CN(C)CCCN1c2ccccc2Sc2ccc3ccccc3c21	.	.	.	i	.	.
Cc1ccc(S(=O)(=O)N2CCC[C@H]2C(=O)Oc2ccccc2)cc1	.	.	.	i	.	.
CCOC(=O)C1=C(C)NC(C)=C(C(=O)OC)C1c1cccc([N+](=O)[O-])c1 (stereo not drawn)	-8	1.2	i	i	i	i
CN(C)CCNC(=O)c1cc2c(s1)-c1ccc(Cl)cc1SC2	-12	-7.8*	i	i	i	i
Cc1nc2c(C(=O)N3CCN(c4ccccn4)CC3)cnn2c(C)c1Cc1cccc(Cl)c1	-18	-1.6	i	i	7*	i
COc1ccc(NC(=O)c2ccc3c(c2)NC(=O)CO3)cc1OC	-11	-0.97	i	i	i	i
C=C1[C@@H](C)C2[C@H](Cc3ccccc3)NC(=O)[C@]23OC(=O)CC[C@H](O)CCC[C@H](C)C/C=C/[C@H]3[C@@H]1O (stereo partly drawn)	-10	-2.9	i	.	60*	i
CCN(C(=O)c1ccc(Cl)cc1[N+](=O)[O-])c1ccccc1C	-10	-5*	i	i	i	i
Cc1ccc(SCCNC(=S)Nc2ccccc2)cc1	-14	0.21	i	i	i	i
CCSC1(SCC)N=C(N)C2(C#N)C(c3ccc(F)cc3)C12C#N (stereo not drawn)	-7	-4.7*	i	i	i	i
Cc1cc(C(=O)Nc2cccc3ccccc23)co1	-10	0.7	i	i	i	i
C/C=C/c1ccc(OCCNCc2ccccc2)c(OC)c1	-10	-0.65	i	i	i	i
